Blank lines part the entries; values can stand above or below the compound they belong to. Active and inactive are the calls of the source. No cut-off for these calls is given here.
Experiments:
Rattus norvegicus [1] = experiment: Oral dose necessary to produce an excretion of 2 mequiv of Na+/kg in the rat urine in the 4-h period after peroral administration; type: ADME, organism-based; conditions: in vivo
How it was run: (§1)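 Rats dosed orally. Urinary Na⁺ was measured over the 4 h after dosing. ED₂ is the oral dose (mg/kg) giving excretion of 2 mequiv Na⁺/kg in that period.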

Rattus norvegicus [2] = experiment: Oral dose necessary to produce an excretion of 2 mequiv of Na+/kg in the rat urine in the 4-h period after peroral administration; Inactive; type: ADME, organism-based; conditions: in vivo; how it was run: as §1
[3] = Dose required for 50% inhibition of chloride transport in frog cornea was evaluated; type: functional
Canis familiaris [4] = experiment: Oral dose in mg/kg necessary to produce an excretion of 5 mequiv of Na+/kg in the dog urine during 6-h period after dosing; conditions: in vivo
frog = experiment: Dose required for 50% inhibition of chloride transport in frog cornea was evaluated; No inhibition; type: functional, tissue-based
Canis familiaris [5] = organism: Canis familiaris; experiment: Relative amount of acid ([4-(3-Aminomethyl-4-hydroxy-benzoyl)-2,3-dichloro-phenoxy]-acetic acid;) appearing in dog plasma was reported; type: functional, Canis lupus familiaris
Rattus norvegicus [6] = experiment: Oral dose necessary to produce an excretion of 2 mequiv of Na+/kg in the rat urine in the 4-h period after peroral administration; inactive; type: ADME, organism-based; conditions: in vivo; how it was run: as §1

ED2 (Rattus norvegicus [1]): 0.11 mg/kg
Structure (SMILES): CCOC(=O)C1Cc2cc(C(=O)c3ccc(O)c(CN)c3)c(Cl)c(Cl)c2O1 (stereo unspecified)

ED2 (Rattus norvegicus [1]): 28.5 mg/kg
Structure (SMILES): CC(=O)COc1ccc(C(=O)c2ccc(O)c(CN)c2)c(Cl)c1Cl.Cl

ED2 (Rattus norvegicus [1]): 0.8 mg/kg
Structure (SMILES): CCOC(=O)COc1ccc(Oc2ccc(O)c(CN)c2)c(Cl)c1Cl.Cl

ED2 (Rattus norvegicus [2]): Not Active | IC50 [3]: 8.4 µM | ED5 (Canis familiaris [4]): 0.71 mg/kg
Structure (SMILES): Cl.NCc1cc(C(=O)c2ccc(OCC(=O)O)c(Cl)c2Cl)ccc1O

ED2 (Rattus norvegicus [1]): 16.2 mg/kg | ED5 (Canis familiaris [4]): 8 mg/kg
Structure (SMILES): Cl.NCCOc1ccc(C(=O)c2ccc(O)c(CN)c2)c(Cl)c1Cl
Inhibition (frog): inactive | Relative amount (Canis familiaris [5]): 25%

ED2 (Rattus norvegicus [1]): 13.5 mg/kg
Structure (SMILES): CCOC(=O)CCCOc1ccc(Oc2ccc(O)c(CN)c2)c(Cl)c1Cl.Cl

ED2 (Rattus norvegicus [2]): Not Active
Structure (SMILES): CCOC(=O)c1ccc(Oc2ccc(O)c(CN)c2)c(Cl)c1Cl.Cl

IC50 [3]: 14.6 µM | ED2 (Rattus norvegicus [1]): 2.5 mg/kg | ED5 (Canis familiaris [4]): 1 mg/kg
Structure (SMILES): CCOC(=O)COc1ccc(C(=O)c2ccc(O)c(CN)c2)c(Cl)c1Cl.Cl
Relative amount (Canis familiaris [5]): 100%

ED2 (Rattus norvegicus [1]): 1 mg/kg | ED5 (Canis familiaris [4]): 5.5 mg/kg
Structure (SMILES): Cl.NCc1cc(C(=O)c2ccc(OCCO)c(Cl)c2Cl)ccc1O
Inhibition (frog): inactive | Relative amount (Canis familiaris [5]): 13%

ED2 (Rattus norvegicus [2]): Not Active
Structure (SMILES): Cl.N#CCOc1ccc(C(=O)c2ccc(O)c(CN)c2)c(Cl)c1Cl

IC50 [3]: 16.5 µM | ED2 (Rattus norvegicus [1]): 17 mg/kg | ED5 (Canis familiaris [4]): 0.7 mg/kg
Structure (SMILES): Cl.NCc1cc(C(=O)c2ccc(OCC(N)=O)c(Cl)c2Cl)ccc1O
Relative amount (Canis familiaris [5]): 67%

ED2 (Rattus norvegicus [1]): 10.7 mg/kg
Structure (SMILES): CCOC(=O)CCc1ccc(Oc2ccc(O)c(CN)c2)c(Cl)c1Cl.Cl

ED2 (Rattus norvegicus [1]): 1.22 mg/kg
Structure (SMILES): CCOC(=O)CSc1ccc(Oc2ccc(O)c(CN)c2)c(Cl)c1Cl.Cl

ED2 (Rattus norvegicus [1]): 19.5 mg/kg
Structure (SMILES): CCOC(=O)C(C)Oc1ccc(C(=O)c2ccc(O)c(CN)c2)c(Cl)c1Cl.Cl (stereo unspecified)

ED2 (Rattus norvegicus [2]): Not Active
Structure (SMILES): COc1ccc(C(=O)c2ccc(O)c(CN)c2)c(Cl)c1Cl.Cl

ED2 (Rattus norvegicus [1]): 21.5 mg/kg
Structure (SMILES): CCOC(=O)Cc1ccc(Oc2ccc(O)c(CN)c2)c(Cl)c1Cl.Cl

ED2 (Rattus norvegicus [6]): Not Active
Structure (SMILES): CCOC(=O)C(C)(C)Oc1ccc(C(=O)c2ccc(O)c(CN)c2)c(Cl)c1Cl.Cl
